# Assay results from different studies.
# Lines come from different studies, so protocols differ.
# AGTR2: Type-2 angiotensin II receptor (AGTR2, Homo sapiens, UniProt P50052)
# Adora2a: Adenosine receptor A2a (Adora2a, Rattus norvegicus, UniProt P30543)
Structure (SMILES),target,observed,action,method,notes,Ki [nM]
CCC(C)[C@H](NC(=O)c1cccc(C(=O)N(CC)CC)c1)C(=O)O (stereo in doubt),AGTR2,ligand displacement in cells,,radioligand,,22000
N#Cc1c(N)nc(SCC(N)=O)c(C#N)c1-c1cccc(O)c1,Adora2a,ligand displacement,,radioligand,cell membranes,751
C=CCN1CCCn2c1nc1c2c(=O)n(C)c(=O)n1C,Adora2a,ligand displacement,,radioligand,cell membranes,2620
CCCCOC(=O)NS(=O)(=O)c1sc(CC(C)C)cc1-c1ccc(OC(F)(F)F)c(Cn2ccnc2)c1,AGTR2,ligand displacement,,radioligand,cell membranes,280
COc1ccc(-c2c(C#N)c(N)nc3sc(C(N)=O)c(N)c23)cc1,Adora2a,ligand displacement,,radioligand,cell membranes,561
CC(C)CC(C)N1CCCn2c1nc1c2c(=O)n(C)c(=O)n1C (stereo not shown),Adora2a,ligand displacement,,radioligand,cell membranes,5370
COc1ccc(-c2c(C#N)c(N)nc(SCc3cccc(C)n3)c2C#N)cc1,Adora2a,ligand displacement,,radioligand,cell membranes,48
CCC(C)N1CCCn2c1nc1c2c(=O)n(C)c(=O)n1C (stereo not shown),Adora2a,ligand displacement,,radioligand,cell membranes,4640
Fc1ccc(C2=Nn3c(nnc3-c3cccc(Br)c3)SC2)cc1,"Urease (Canavalia ensiformis, UniProt P07374)",enzyme activity,inhibitor,,,3620
CCCCn1c(=O)c2[nH]c(C34CC5CC(CC3C5)C4)nc2n(CCCO)c1=O,Adora2a,ligand displacement,,radioligand,cell membranes,371
CCCC[C@H](NC(=O)[C@H](C)c1c(C)[nH]c2ccc(O)cc12)c1ncc(-c2cc3ccccc3nc2OC)[nH]1,"Prostaglandin E2 receptor EP1 subtype (PTGER1, Homo sapiens, UniProt P34995)",cell-free assay,,,,2250
CCCN1CCCn2c1nc1c2c(=O)n(C)c(=O)n1C,Adora2a,ligand displacement,,radioligand,cell membranes,1290
CCC(C)[C@H](NC(=O)c1ccc(C)c(C(=O)N(C)Cc2ccccc2)c1)C(=O)O (stereo in doubt),AGTR2,ligand displacement in cells,,radioligand,,7600
CCN1CCCn2c1nc1c2c(=O)n(C)c(=O)n1C,Adora2a,ligand displacement,,radioligand,cell membranes,2650
CCc1ccc(C(=O)N[C@H](C(=O)O)C(C)CC)cc1C(=O)N(CC)Cc1ccccc1 (stereo in doubt),AGTR2,ligand displacement in cells,,radioligand,,8300
Cc1nc2cc(OCCCCN3CCN(c4cccc(Cl)c4Cl)CC3)ccc2s1,"Sodium-dependent serotonin transporter (SLC6A4, Homo sapiens, UniProt P31645)",ligand displacement,,radioligand,,340
CN1CCCn2c1nc1c2c(=O)n(C)c(=O)n1C,Adora2a,ligand displacement,,radioligand,cell membranes,4300
CCC(C)[C@H](NC(=O)c1ccc(C(=O)N(Cc2ccccc2)Cc2ccccc2)cc1)C(=O)O (stereo in doubt),AGTR2,ligand displacement in cells,,radioligand,,35000
COc1cccc(-c2c(C#N)c(N)nc(SCC(N)=O)c2C#N)c1,Adora2a,ligand displacement,,radioligand,cell membranes,1200
CCc1ccc(C(=O)N[C@H](C(=O)O)C(C)CC)cc1C(=O)N(Cc1ccccc1)Cc1ccccc1 (stereo in doubt),AGTR2,ligand displacement in cells,,radioligand,,4400
Cc1cccc(CSc2nc(N)c(C#N)c(-c3cccc(O)c3)c2C#N)n1,Adora2a,ligand displacement,,radioligand,cell membranes,20.6
CCc1ccc(C(=O)N[C@H](C(=O)O)C(C)CC)cc1C(=O)N(CC)CC (stereo in doubt),AGTR2,ligand displacement in cells,,radioligand,,10000
COc1ccccc1N1CCN(CCCCN2CCc3ccccc3C2=O)CC1,"D(1A) dopamine receptor (DRD1, Homo sapiens, UniProt P21728)",cell-free assay,,radioligand,,1620
C#CCN1CCCn2c1nc1c2c(=O)n(C)c(=O)n1C,Adora2a,ligand displacement,,radioligand,cell membranes,7400
CCC(C)[C@H](NC(=O)c1cccc(C(=O)N(Cc2ccccc2)Cc2ccccc2)c1)C(=O)O (stereo in doubt),AGTR2,ligand displacement in cells,,radioligand,,7500
